The source of these data is ChEMBL document CHEMBL1142247, “Structure-based design of novel groups for use in the P1 position of thrombin inhibitor scaffolds. Part 2: N-acetamidoimidazoles” (Bioorg Med Chem Lett, 2008).

A short description of data set [1]: Cmax in dog at 0.5 mg/kg, po. The data set is classed as ADME, organism-based, Canis lupus familiaris. The following applies: in vivo. More on the design: dose 0.5 mg/kg, route oral.
Data set [2] can be described thus: Half life in dog at 1 mg/kg, po. The data set is classed as ADME, organism-based, Canis lupus familiaris. More on the design: dose 1 mg/kg, route oral. Particulars: in vivo.
A short description of data set [3]: Inhibition of trypsin.
Data set [4] in a line: Half life in dog at 0.5 mg/kg, po. The class given is ADME, organism-based, Canis lupus familiaris. Further details: dose 0.5 mg/kg, route oral. The following applies: in vivo.
In data set [5] the test system is Canis familiaris. The experiment in a line: (§1) Half life in dog at 5 mg/kg, po. The data set is classed as ADME, organism-based, Canis lupus familiaris. Further details: dose 5 mg/kg, route oral. Particulars: in vivo.
For data set [6], the system named is Plasma. The experiment in a line: Anticoagulant potency in human plasma assessed as concentration required to double activated partial thromboplastin time. The class given is functional, cell-free.
Data set [7] can be described thus: Selectivity for thrombin over trypsin.
For data set [8], the target named is Prothrombin (Homo sapiens, UniProt P00734). Put plainly: Inhibition of thrombin.
Data set [9] concerns Rattus norvegicus. Put plainly: Antithrombotic activity against ferric chloride induced thrombosis in rat at 10 ug/kg/min, iv. The class given is functional, organism-based. The gist of the method: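 Ferric chloride-induced thrombosis in rats, with compound given by intravenous infusion at 10 µg/kg/min. Read-out is the number of animals with vessel occlusion out of 6.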
Data set [10] is described as follows: Half life in rhesus monkey at 5 mg/kg, po. Particulars: in vivo. The data set is classed as ADME, organism-based, Macaca mulatta. More on the design: dose 5 mg/kg, route oral.
A short description of data set [11]: Cmax in dog at 5 mg/kg, po. The data set is classed as ADME, organism-based, Canis lupus familiaris. Further details: dose 5 mg/kg, route oral. Particulars: in vivo.
Data set [12] can be described thus: Cmax in rhesus monkey at 5 mg/kg, po. The class given is ADME, organism-based, Macaca mulatta. More on the design: dose 5 mg/kg, route oral. The following applies: in vivo.
The nature of data set [13]: as §1. The class given is ADME, organism-based, Canis lupus familiaris. More on the design: dose 5 mg/kg, route oral. The following applies: in vivo.

Structures are written as SMILES. Activity calls are given as the source filed them.

With `Cc1nc(N)ccc1CNC(=O)Cn1c(C)ccc(NS(=O)(=O)Cc2ccccc2)c1=O` [L-374087], in [1], the Cmax (commonly the maximum level reached in the sampled fluid or tissue) is 2000 nM. In addition, the half-life (in general, the time needed for the level to fall by half in the phase considered) is 2.5 h in data set [2] and 3.8 h in data set [4]. In data set [3], the affinity, expressed as Ki, was 3.2 µM. Also, the t1/2 in data set [5] was 2.5 h. In addition, the Activity in data set [6] came out at 0.21 µM. Moreover, the Selectivity ratio in [7] came out at 6400.
On to `Cc1ncn(CC(=O)NC(C)(C)C)c1Cn1c(C)ccc(NS(=O)(=O)Cc2ccccc2)c1=O`, for which the Ki (as a rule, a dissociation constant, usually derived from enzyme kinetics or from competition with a known ligand) was found to be 0.00036 µM in [8] and 68 µM in [3]. Moreover, in data set [6], the Activity worked out at 0.52 µM. In addition, the Selectivity ratio in data set [7] came out at 190000.
`Cc1ncn(CC(=O)NC2CCCNC2)c1Cn1c(C)ccc(NS(=O)(=O)Cc2ccccc2)c1=O` (stereo unspecified): in data set [9], the result was inactive. The Ki in data set [8] was 0.00031 µM; in [3], 110 µM. Further, the Activity in [6] turned out to be 0.35 µM. Further, in data set [7], the Selectivity ratio worked out at 355000.
On to `Cc1nc[nH]c1CNC(=O)Cn1c(C)ccc(NS(=O)(=O)Cc2ccccc2)c1=O`, for which the Ki in [3] came out at 43 µM. For the same molecule, the Activity in data set [6] came out at 1.1 µM.
As for `Cc1ncn(CC(=O)NC2CC2)c1Cn1c(C)ccc(NS(=O)(=O)Cc2ccccc2)c1=O`, the Ki was determined as 0.0018 µM in data set [8] and 185 µM in data set [3]. Also, the Activity in [6] amounted to 0.68 µM. In addition, the Selectivity ratio in data set [7] is 103000.
Taken in the same sequence, the figures for `Cc1ncn(CC(=O)NC(C)(C)CN)c1Cn1c(C)ccc(NS(=O)(=O)Cc2ccccc2)c1=O` were 0.0003 µM, 70 µM, 0.32 µM and 233000.
On to `CCC(C)(C)NC(=O)Cn1cnc(C)c1Cn1c(C)ccc(NS(=O)(=O)Cc2ccccc2)c1=O`, for which the Ki in data set [8] came out at 0.00019 µM; in [3], 34 µM. Further, the Activity in [6] stood at 0.56 µM. Besides, the Selectivity ratio in data set [7] was 180000.
Taken in the same sequence, the figures for `Cc1ncn(CC(=O)NCCO)c1Cn1c(C)ccc(NS(=O)(=O)Cc2ccccc2)c1=O` were 0.0024 µM, 115 µM, 0.85 µM and 48000.
As for `Cc1ncn(CC(=O)NCC(C)(C)N)c1Cn1c(C)ccc(NS(=O)(=O)Cc2ccccc2)c1=O`, the values for the Ki in [8] and in [3] were 0.00068 µM and 80 µM, respectively. In addition, in [6], the Activity was 0.26 µM. In data set [7], the Selectivity ratio is 118000.
For `Cc1ncn(CC(=O)OC(C)(C)C)c1Cn1c(C)ccc(NS(=O)(=O)Cc2ccccc2)c1=O`, the Ki in data set [8] was found to be 0.00048 µM; in [3], 50 µM. The Selectivity ratio in data set [7] was 104000.
As to `Cc1ncn(CC(=O)NN2CCOCC2)c1Cn1c(C)ccc(NS(=O)(=O)Cc2ccccc2)c1=O`, the values for the Ki in [8] and in data set [3] were 0.0019 µM and 101 µM, respectively. Also, the Activity in [6] came out at 0.51 µM. Moreover, in data set [7], the Selectivity ratio stood at 53000.
With `Cc1ncn(CC(=O)NN2CC(O)C2)c1Cn1c(C)ccc(NS(=O)(=O)Cc2ccccc2)c1=O`, the figures for the Ki in data set [8] and in [3] were 0.0028 µM and 167 µM, respectively. Also, in [6], the Activity was 0.66 µM. The Selectivity ratio in data set [7] was 48000.
For `Cc1ncn(CC(=O)NN2CCCCC2)c1Cn1c(C)ccc(NS(=O)(=O)Cc2ccccc2)c1=O`, the outcome in [9] was inactive. In addition, the values for the Ki in data set [8] and in data set [3] were 0.00065 µM and 56 µM, respectively. Also, in data set [6], the Activity stood at 0.37 µM. Moreover, in data set [7], the Selectivity ratio is 86000.
For the molecule `Cc1ncn(CC(=O)NC2CC(N)C2)c1Cn1c(C)ccc(NS(=O)(=O)Cc2ccccc2)c1=O` (stereo unspecified), the Ki in [8] turned out to be 0.003 µM; in [3], 122 µM. In [6], the Activity was determined as 0.65 µM. For the same molecule, the Selectivity ratio in data set [7] is 41000.
For `Cc1ncn(CC(=O)NCCN)c1Cn1c(C)ccc(NS(=O)(=O)Cc2ccccc2)c1=O`, the outcome in data set [9] was inactive. For the same molecule, the Ki in [8] came out at 0.0009 µM; in data set [3], 85 µM. For the same molecule, the Activity in data set [6] was determined as 0.39 µM. The Selectivity ratio in data set [7] amounted to 94000.
With `Cc1ncn(CC(=O)NCC2CC2)c1Cn1c(C)ccc(NS(=O)(=O)Cc2ccccc2)c1=O`, the Ki was determined as 0.0011 µM in data set [8] and 57 µM in [3]. Further, the Selectivity ratio in [7] came to 52000.
For the molecule `Cc1ncn(CC(=O)NC2CCCNC2)c1CNC(=O)Cn1c(C)cnc(NCCc2ccccc2)c1=O` (stereo unspecified), the Ki in data set [8] was 0.0012 µM; in data set [3] it was 18 µM. Besides, the half-life is 1.1 h in [10] and 1.6 h in data set [13]. The Cmax turned out to be 1460 nM in data set [11] and 360 nM in data set [12]. Also, the Activity in [6] was 0.7 µM.
In the case of `CCNC(=O)Cn1cnc(C)c1Cn1c(C)ccc(NS(=O)(=O)Cc2ccccc2)c1=O`, the values for the Ki in [8] and in [3] were 0.002 µM and 137 µM, respectively. For the same molecule, the Activity in data set [6] came to 0.7 µM. In [7], the Selectivity ratio worked out at 70000.
Taken in the same sequence, the figures for `Cc1ncn(CC(=O)NCC(F)(F)F)c1Cn1c(C)ccc(NS(=O)(=O)Cc2ccccc2)c1=O` were 0.00083 µM, 49 µM, 0.53 µM and 59000.
